# From publication PMC9128166 (Cancer Science, 2022)
# Values joined by “and” are separate entries in the source; they are usually repeats but may differ in a detail not shown here. Equal entries are not always repeated.
# Assays:
# [1] = Treatment-emergent adverse events; format: in vivo, Japanese patients
# [2] = system: relapsed or refractory follicular lymphoma; experiment: Investigator-assessed response; format: in vivo, Japanese patients
# In short: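 Investigator-assessed response by Lugano criteria in the full analysis set (all treated patients). Patients received 10 or 20 mg QD orally for 8 weeks, then the same dose QW. CT, FDG-PET or PET-CT was chosen by subtype, using the same technique as at screening. Scans ran every 8 weeks through week 24, every 12 weeks through week 96, then every 24 weeks until progression.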
# [3] = Any TEAE, QD dosing period (n = 17)
# [4] = Any TEAE, QW dosing period (n = 12)
# [5] = Grade ≥3 TEAE, QD dosing period (n = 17)
# [6] = Grade ≥3 TEAE, QW dosing period (n = 12)
compound,measurement,setting,value
CCOc1c([C@H](C)n2nc(C)c3c(N)ncnc32)cc(Cl)c(F)c1[C@@H]1CNC(=O)C1 [parsaclisib],Serious TEAE of pyrexia,[1]; 2 patients,11.8%
same,"rash (AESI), severity",[1]; 3 patients,2 patients with grade 1 and 1 patient with grade 2
same,nausea (TEAE),"[1]; 4 of 17 patients, total",23.5%
same,pyrexia (TEAE),"[1]; 4 of 17 patients, total",23.5%
same,Serious TEAEs,[1]; 5 patients,29.4%
same,TEAEs leading to dose reduction,[1]; 5 patients,29.4%
same,decreased neutrophil count leading to dose interruption,[1]; 5 patients,29.4%
same,constipation (TEAE),"[1]; 6 of 17 patients, total",35.3%
same,Adverse events of special interest,[1]; 7 patients,41.2%
same,TEAEs of grade 3 or higher,[1]; 11 patients,64.7%
same,Constipation,[1]; [3],4 (23.5) n (%)
same,Cough,[1]; [3],2 (11.8) n (%)
same,Cystitis,[1]; [3],1 (5.9) n (%)
same,Diarrhea,[1]; [3],0 (0.0) n (%)
same,Drug eruption,[1]; [3],3 (17.6) n (%)
same,Dry eye,[1]; [3],0 (0.0) n (%)
same,Dry skin,[1]; [3],2 (11.8) n (%)
same,Fall,[1]; [3],2 (11.8) n (%)
same,Gastritis,[1]; [3],2 (11.8) n (%)
same,Headache,[1]; [3],2 (11.8) n (%)
same,Hyperkalemia,[1]; [3],0 (0.0) n (%)
same,Hypoalbuminemia,[1]; [3],2 (11.8) n (%)
same,Insomnia,[1]; [3],0 (0.0) n (%)
same,Myalgia,[1]; [3],1 (5.9) n (%)
same,Nasopharyngitis,[1]; [3],0 (0.0) n (%)
same,Nausea,[1]; [3],2 (11.8) n (%)
same,Pyrexia,[1]; [3],3 (17.6) n (%)
same,Rash,[1]; [3],1 (5.9) n (%)
same,Stomatitis,[1]; [3],2 (11.8) n (%)
same,Upper respiratory tract infection,[1]; [3],2 (11.8) n (%)
same,Constipation,[1]; [4],2 (16.7) n (%)
same,Cough,[1]; [4],0 (0.0) n (%)
same,Cystitis,[1]; [4],1 (8.3) n (%)
same,Diarrhea,[1]; [4],3 (25.0) n (%)
same,Drug eruption,[1]; [4],0 (0.0) n (%)
same,Dry eye,[1]; [4],2 (16.7) n (%)
same,Dry skin,[1]; [4],0 (0.0) n (%)
same,Fall,[1]; [4],0 (0.0) n (%)
same,Gastritis,[1]; [4],0 (0.0) n (%)
same,Headache,[1]; [4],1 (8.3) n (%)
same,Hyperkalemia,[1]; [4],2 (16.7) n (%)
same,Hypoalbuminemia,[1]; [4],0 (0.0) n (%)
same,Insomnia,[1]; [4],3 (25.0) n (%)
same,Myalgia,[1]; [4],1 (8.3) n (%)
same,Nasopharyngitis,[1]; [4],3 (25.0) n (%)
same,Nausea,[1]; [4],3 (25.0) n (%)
same,Pyrexia,[1]; [4],1 (8.3) n (%)
same,Rash,[1]; [4],2 (16.7) n (%)
same,Stomatitis,[1]; [4],0 (0.0) n (%)
same,Upper respiratory tract infection,[1]; [4],0 (0.0) n (%)
same,Constipation,"[1]; Any TEAE, Total (N = 17)",6 (35.3) n (%)
same,Cough,"[1]; Any TEAE, Total (N = 17)",2 (11.8) n (%)
same,Cystitis,"[1]; Any TEAE, Total (N = 17)",2 (11.8) n (%)
same,Diarrhea,"[1]; Any TEAE, Total (N = 17)",3 (17.6) n (%)
same,Drug eruption,"[1]; Any TEAE, Total (N = 17)",3 (17.6) n (%)
same,Dry eye,"[1]; Any TEAE, Total (N = 17)",2 (11.8) n (%)
same,Dry skin,"[1]; Any TEAE, Total (N = 17)",2 (11.8) n (%)
same,Fall,"[1]; Any TEAE, Total (N = 17)",2 (11.8) n (%)
same,Gastritis,"[1]; Any TEAE, Total (N = 17)",2 (11.8) n (%)
same,Headache,"[1]; Any TEAE, Total (N = 17)",3 (17.6) n (%)
same,Hyperkalemia,"[1]; Any TEAE, Total (N = 17)",2 (11.8) n (%)
same,Hypoalbuminemia,"[1]; Any TEAE, Total (N = 17)",2 (11.8) n (%)
same,Insomnia,"[1]; Any TEAE, Total (N = 17)",3 (17.6) n (%)
same,Myalgia,"[1]; Any TEAE, Total (N = 17)",2 (11.8) n (%)
same,Nasopharyngitis,"[1]; Any TEAE, Total (N = 17)",3 (17.6) n (%)
same,Nausea,"[1]; Any TEAE, Total (N = 17)",4 (23.5) n (%)
same,Pyrexia,"[1]; Any TEAE, Total (N = 17)",4 (23.5) n (%)
same,Rash,"[1]; Any TEAE, Total (N = 17)",3 (17.6) n (%)
same,Stomatitis,"[1]; Any TEAE, Total (N = 17)",2 (11.8) n (%)
same,Upper respiratory tract infection,"[1]; Any TEAE, Total (N = 17)",2 (11.8) n (%)
same,Constipation,[1]; [5],0 (0.0) n (%)
same,Cough,[1]; [5],0 (0.0) n (%)
same,Cystitis,[1]; [5],0 (0.0) n (%)
same,Diarrhea,[1]; [5],0 (0.0) n (%)
same,Drug eruption,[1]; [5],0 (0.0) n (%)
same,Dry eye,[1]; [5],0 (0.0) n (%)
same,Dry skin,[1]; [5],0 (0.0) n (%)
same,Fall,[1]; [5],0 (0.0) n (%)
same,Gastritis,[1]; [5],0 (0.0) n (%)
same,Headache,[1]; [5],0 (0.0) n (%)
same,Hyperkalemia,[1]; [5],0 (0.0) n (%)
same,Hypoalbuminemia,[1]; [5],1 (5.9) n (%)
same,Insomnia,[1]; [5],0 (0.0) n (%)
same,Myalgia,[1]; [5],0 (0.0) n (%)
same,Nasopharyngitis,[1]; [5],0 (0.0) n (%)
same,Nausea,[1]; [5],0 (0.0) n (%)
same,Pyrexia,[1]; [5],0 (0.0) n (%)
same,Rash,[1]; [5],0 (0.0) n (%)
same,Stomatitis,[1]; [5],0 (0.0) n (%)
same,Upper respiratory tract infection,[1]; [5],0 (0.0) n (%)
same,Constipation,[1]; [6],0 (0.0) n (%)
same,Cough,[1]; [6],0 (0.0) n (%)
same,Cystitis,[1]; [6],0 (0.0) n (%)
same,Diarrhea,[1]; [6],0 (0.0) n (%)
same,Drug eruption,[1]; [6],0 (0.0) n (%)
same,Dry eye,[1]; [6],0 (0.0) n (%)
same,Dry skin,[1]; [6],0 (0.0) n (%)
same,Fall,[1]; [6],0 (0.0) n (%)
same,Gastritis,[1]; [6],0 (0.0) n (%)
same,Headache,[1]; [6],0 (0.0) n (%)
same,Hyperkalemia,[1]; [6],0 (0.0) n (%)
same,Hypoalbuminemia,[1]; [6],0 (0.0) n (%)
same,Insomnia,[1]; [6],0 (0.0) n (%)
same,Myalgia,[1]; [6],0 (0.0) n (%)
same,Nasopharyngitis,[1]; [6],0 (0.0) n (%)
same,Nausea,[1]; [6],0 (0.0) n (%)
same,Pyrexia,[1]; [6],0 (0.0) n (%)
same,Rash,[1]; [6],0 (0.0) n (%)
same,Stomatitis,[1]; [6],0 (0.0) n (%)
same,Upper respiratory tract infection,[1]; [6],0 (0.0) n (%)
same,Constipation,"[1]; Grade ≥3 TEAE, Total (N = 17)",0 (0.0) n (%)
same,Cough,"[1]; Grade ≥3 TEAE, Total (N = 17)",0 (0.0) n (%)
same,Cystitis,"[1]; Grade ≥3 TEAE, Total (N = 17)",0 (0.0) n (%)
same,Diarrhea,"[1]; Grade ≥3 TEAE, Total (N = 17)",0 (0.0) n (%)
same,Drug eruption,"[1]; Grade ≥3 TEAE, Total (N = 17)",0 (0.0) n (%)
same,Dry eye,"[1]; Grade ≥3 TEAE, Total (N = 17)",0 (0.0) n (%)
same,Dry skin,"[1]; Grade ≥3 TEAE, Total (N = 17)",0 (0.0) n (%)
same,Fall,"[1]; Grade ≥3 TEAE, Total (N = 17)",0 (0.0) n (%)
same,Gastritis,"[1]; Grade ≥3 TEAE, Total (N = 17)",0 (0.0) n (%)
same,Headache,"[1]; Grade ≥3 TEAE, Total (N = 17)",0 (0.0) n (%)
same,Hyperkalemia,"[1]; Grade ≥3 TEAE, Total (N = 17)",0 (0.0) n (%)
same,Hypoalbuminemia,"[1]; Grade ≥3 TEAE, Total (N = 17)",1 (5.9) n (%)
same,Insomnia,"[1]; Grade ≥3 TEAE, Total (N = 17)",0 (0.0) n (%)
same,Myalgia,"[1]; Grade ≥3 TEAE, Total (N = 17)",0 (0.0) n (%)
same,Nasopharyngitis,"[1]; Grade ≥3 TEAE, Total (N = 17)",0 (0.0) n (%)
same,Nausea,"[1]; Grade ≥3 TEAE, Total (N = 17)",0 (0.0) n (%)
same,Pyrexia,"[1]; Grade ≥3 TEAE, Total (N = 17)",0 (0.0) n (%)
same,Rash,"[1]; Grade ≥3 TEAE, Total (N = 17)",0 (0.0) n (%)
same,Stomatitis,"[1]; Grade ≥3 TEAE, Total (N = 17)",0 (0.0) n (%)
same,Upper respiratory tract infection,"[1]; Grade ≥3 TEAE, Total (N = 17)",0 (0.0) n (%)
same,patients with at least one TEAE,[1]; N = 17,all patients
same,neutropenia leading to dose interruption,[1]; additional 2 patients,11.8%
same,serious TEAE of pancreatitis,"[1]; dose interruption on both occurrences, responded to corticosteroid","One patient experienced a serious TEAE of pancreatitis (grade 2, study days 78 and 145)"
same,TEAEs leading to dose interruption,[1]; during QD dosing,7 patients
same,TEAEs leading to dose reduction,[1]; during QD dosing,2 patients
same,TEAEs leading to dose interruption,[1]; during QW dosing,4 patients
same,TEAEs leading to dose reduction,[1]; during QW dosing,3 patients
same,Varicella zoster infection (AESI),"[1]; grade 2 in severity, led to parsaclisib discontinuation",1 patient
same,TEAEs leading to parsaclisib dose reduction (terms),"[1]; human, in vivo, oral","febrile neutropenia (1 patient), drug eruption and neutropenia in a single patient during the QD period, pancreatitis and pancreatitis relapsing in a single patient, and diarrhea (1 patient) and exfoliative dermatitis (1 patient) during the QW period"
same,"febrile neutropenia (AESI), occurrence and severity","[1]; human, in vivo, oral",Two patients experienced grade 3
same,"exfoliative dermatitis (AESI), occurrence and severity","[1]; human, in vivo, oral, 64 day",One patient experienced grade 1
same,Nonhematologic grade 3 or higher TEAEs occurring in 1 patient each,[1]; in vivo,"bile duct stenosis (secondary to pancreatitis), hypoalbuminemia, and lymphoma progression (metastases to meninges [lymphomatous meningitis])"
same,Other serious TEAEs experienced by 1 patient each,[1]; in vivo,"diarrhea, enteritis infection, febrile neutropenia, metastases to meninges, and pancreatitis"
same,TEAEs with a fatal outcome,[1]; in vivo,no TEAEs with a fatal outcome
same,"diarrhea (AESI), longest time to resolution",[1]; individual patients,14 days and 18 days and 67 days
same,"diarrhea (AESI), time to first onset",[1]; individual patients,70 days and 108 days and 305 days
same,"febrile neutropenia (AESI), time to onset",[1]; individual patients,28 days and 63 days
same,"febrile neutropenia (AESI), time to resolution",[1]; individual patients,10 days and 2 days
same,"rash (AESI), longest time to resolution",[1]; individual patients,5 days and 8 days and 23 days
same,"rash (AESI), time to onset of first occurrence",[1]; individual patients,11 days and 50 days and 312 days
same,"Varicella zoster infection (AESI), onset",[1]; one patient,33 days
same,"Varicella zoster infection (AESI), resolution",[1]; one patient,21 days
same,"exfoliative dermatitis (AESI), onset",[1]; one patient,64 days
same,"exfoliative dermatitis (AESI), resolution",[1]; one patient,36 days
same,"diarrhea (AESI), severity","[1]; three patients, none led to discontinuation",1 patient with grade 1 and 2 patients with grade 2
same,"BOR, CMR/CR",[2]; FL (n = 9),2 (22.2) n (%)
same,"BOR, NMR/SD",[2]; FL (n = 9),0 (0.0) n (%)
same,"BOR, PMD/PD",[2]; FL (n = 9),0 (0.0) n (%)
same,"BOR, PMR/PR",[2]; FL (n = 9),7 (77.8) n (%)
same,Objective response,[2]; FL (n = 9),9 (100.0) n (%)
same,"BOR, Not assessed","[2]; FL (n = 9), no postbaseline response data available",0 (0.0) n (%)
same,complete response,"[2]; FL, 2 of 9 patients",22.2%
same,ORR,"[2]; FL, 9 of 9 patients",100%
same,observed PFS,[2]; nine responders with FL,1.9–17.5 months
